Measurements reported in ChEMBL document CHEMBL3227993, “Studies on 3-substituted 1,2-benzisoxazole derivatives. 6. Syntheses of 3-(sulfamoylmethyl)-1,2-benzisoxazole derivatives and their anticonvulsant activities” (J Med Chem, 1979).
Calls of active or inactive are those of the source. The calls are words filed in the database; no cut-off is given here.

Columns and labels:
[1] = Neurotoxicity in po dosed STD-dd mouse assessed as muscle incoordination administered via gavage by rotarod test; type: toxicity, organism-based, Muscle tissue; settings: in vivo
Method in brief: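 Gavage dosing as a suspension in 5% tragacanth solution, with ten mice per dose level at ≥4 levels. Rotarod test 2 h after dosing used a horizontal rod 2.5 cm in diameter rotating at 11 rpm. Minimal neurotoxicity end point was muscle incoordination, i.e. inability to stay on the rod. NTD50 was calculated by Litchfield–Wilcoxon.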

Mus musculus [2] = assay: Anticonvulsant activity in po dosed STD-dd mouse assessed as protection against hind-limb extensor component of maximal electroshock seizure administered via gavage measured 2 hrs after drug dosing; type: functional
Method in brief: (§1)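 Mice dosed by gavage as a suspension in 5% tragacanth solution. Maximal electroshock was given as 60-Hz, 25-mA current for 0.2 s through corneal electrodes, 2 h after dosing. Protection was scored as prevention of hind-limb extension. Preliminary screen used 100 mg/kg. For ED50, groups of ten mice per dose level at ≥4 dose levels, with values calculated by Litchfield–Wilcoxon.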

Mus musculus [3] = assay: Anticonvulsant activity in STD-dd mouse assessed as protection against hind-limb extensor component of maximal electroshock seizure at 100 mg/kg, po administered via gavage measured 2 hrs after drug dosing; type: functional, organism-based; design: dose 100 mg/kg; method in brief: as §1

Compound	TD50 [1] [mg/kg]	ED50 (Mus musculus [2]) [mg/kg]	Activity (Mus musculus [3])
CN(C)S(=O)(=O)Cc1noc2ccc(F)cc12	350	32	
CNS(=O)(=O)Cc1noc2ccccc12		23	
O=S(=O)(Cc1noc2ccccc12)NO		32	
CN(C)S(=O)(=O)Cc1noc2ccccc12		37	
O=S(=O)(Cc1noc2ccccc12)NCCO			inactive
CN1CCN(S(=O)(=O)Cc2noc3ccc(F)cc23)CC1	142	100	
CCC1(CC)C(=O)NC(=O)N(C)C1=O [METHARBITAL]	87.9	60.8	
CN(C)NS(=O)(=O)Cc1noc2ccccc12			inactive
O=S(=O)(Cc1noc2ccccc12)NCc1ccccc1			inactive
O=S(=O)(Cc1noc2ccccc12)N1CCN(c2ccccc2)CC1			inactive
CCCNS(=O)(=O)Cc1noc2ccccc12			inactive
COc1ccc2onc(CS(N)(=O)=O)c2c1			inactive
CC(C)NS(=O)(=O)Cc1noc2ccc(Cl)cc12		100	
NS(=O)(=O)Cc1noc2ccc(F)cc12		15	
NS(=O)(=O)CCCc1noc2ccccc12		39	
O=S(=O)(Cc1noc2ccccc12)N1CCCCC1			inactive
O=S(=O)(Cc1noc2ccccc12)N1CCN(Cc2ccccc2)CC1			inactive
CNS(=O)(=O)Cc1noc2ccc(Br)cc12		15	
NS(=O)(=O)Cc1noc2ccc(Cl)cc12	52	14	
CN1CCN(S(=O)(=O)Cc2noc3ccccc23)CC1		57	
O=S(=O)(Cc1noc2ccccc12)N1CCOCC1			inactive
O=S(=O)(Cc1noc2ccccc12)Nc1ccccc1			inactive
NNS(=O)(=O)Cc1noc2ccccc12			inactive

Compound	TD50 [1] [mg/kg]	ED50 (Mus musculus [2]) [mg/kg]	Activity (Mus musculus [3])
COC(=O)c1ccccc1NS(=O)(=O)Cc1noc2ccccc12			inactive
CN(C)S(=O)(=O)Cc1noc2ccc(Br)cc12	100	45	
CC(C)NS(=O)(=O)Cc1noc2ccc(F)cc12	109	38	
CCNS(=O)(=O)Cc1noc2ccc(F)cc12	200	32	
NS(=O)(=O)Cc1noc2cc(F)ccc12		19	
O=C1NC(=O)C(c2ccccc2)(c2ccccc2)N1 [PHENYTOIN]	111	10	
CN(C)CCCNS(=O)(=O)Cc1noc2ccccc12			inactive
CN1CCN(S(=O)(=O)Cc2noc3ccc(Br)cc23)CC1	87	88	
NS(=O)(=O)Cc1noc2ccc([N+](=O)[O-])cc12			inactive
NS(=O)(=O)Cc1noc2ccc(Br)cc12	60	14	
Cc1ccc2onc(CS(N)(=O)=O)c2c1			inactive
Cc1cccc2c(CS(N)(=O)=O)noc12			inactive
NS(=O)(=O)Cc1noc2ccccc12 [ZONISAMIDE]		20	
CCNS(=O)(=O)Cc1noc2ccc(Br)cc12	66	18	
CNS(=O)(=O)Cc1noc2ccc(F)cc12	168	35	
CCNS(=O)(=O)Cc1noc2ccccc12	223	39	
CC(C)NS(=O)(=O)Cc1noc2ccccc12	340	56	
CN(C)S(=O)(=O)Cc1noc2ccc(Cl)cc12	250	57	
CNS(=O)(=O)Cc1noc2ccc(Cl)cc12	60	20	
CCNS(=O)(=O)Cc1noc2ccc(Cl)cc12		21	
NS(=O)(=O)CCc1noc2ccccc12		26	
CC(C)NS(=O)(=O)Cc1noc2ccc(Br)cc12	93	22	
